We go through 78 compounds from PubChem BioAssay AID1656 (Sanford-Burnham Center for Chemical Genomics, 2009).

The campaign covered roughly 240,000 compounds. About 950 (0.4%) were called active.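 Rule for the calls: active = lipid droplet intensity inhibited by at least 50%, with more than 500 cells counted; inconclusive = wells with under 300 cells, treated as cytotoxic; inactive = the rest.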 Many of the other results were omitted from the sample, so actives are more common in it than they were.

One may read the inhibition as the drop in the measured response relative to a control, in per cent.

The assay is described as follows: oleate-induced lipid droplet accumulation in AML12 cells – imaging, high-throughput imaging, BODIPY stain, primary screen (AID 1656).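 For cell count: cells counted across two imaged fields per well.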 The conditions noted are these: AML12 mouse hepatocytes, oleate lipid droplets, at 6.5 µM; cell count: measured here: cell count, cytotoxicity flag; inhibition: stronger effect = higher value. The gist of the method: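 Assay system: AML12 hepatocytes (mouse) / Also added: 100 µM oleic acid challenge / Times: overnight treatment with compound plus oleate / Detection: high-content imaging of BODIPY-stained droplets and DAPI nuclei / Evaluation: % inhibition of lipid droplet signal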
Consider `COc1ccc(Cl)cc1NC(=O)CN(C)C(=O)CNC(=O)C12CC3CC(CC(C3)C1)C2`, for which the cell count came to 778 cells and the inhibition is 18.1% (inactive).
Take `CC(Cc1cccs1)N(Cc1ccc(Cl)cc1)C(=O)c1ccncc1` (stereo unspecified): the cell count came to 838 cells and the inhibition was -16% (inactive).
Taken in the same sequence, the figures for `CCC(C(=O)NC1CCCCC1)N(C(=O)c1snc(C(N)=O)c1N)c1ccc(OC)cc1OC` (stereo unspecified) were 820 cells and -0.1% (inactive).
The matching figures for `CC(=O)c1ccc(N2CCN(C(=O)C3CCN(S(=O)(=O)c4ccc5c(c4)CC(C)N5C(=O)C4CC4)CC3)CC2)cc1` (stereo unspecified): 672 cells and -0.3% (inactive).
Regarding `COc1cccc(N(CC(=O)NC2CCCCCC2)S(=O)(=O)c2ccccc2)c1`, the cell count was found to be 750 cells and the inhibition was 2.3% (inactive).
With `COc1ccccc1CNC(=O)[C@@H]1CCCN1C(=O)[C@@H]1Cc2ccccc2CN1C(=O)OC(C)(C)C`, the cell count was 737 cells and the inhibition is -4.8% (inactive).
The matching figures for `O=C(Nc1ncc([N+](=O)[O-])s1)C1COc2ccccc2O1` (stereo unspecified): 840 cells and -18.9% (inactive).
Taken in the same sequence, the figures for `O=C(/C=C/c1ccc([N+](=O)[O-])o1)NNC(=O)c1ccc(F)cc1` were 473 cells and -82% (inactive).
Taken in the same sequence, the figures for `CC(NC(=O)CNC(=O)Cc1cccc2ccccc12)c1ccc(S(N)(=O)=O)cc1` (stereo unspecified) were 734 cells and 13.3% (inactive).
For `Cc1cc(C(=O)NC2CCCc3c2cnn3-c2cccc(C)c2C)c(C)o1` (stereo unspecified), the cell count stood at 865 cells and the inhibition is 59.9% (active).
Regarding `COc1ccccc1NC(=O)CCCc1c[nH]c2ccccc12`, the cell count turned out to be 740 cells and the inhibition was -19.1% (inactive).
`COc1cccc(Cn2cc(/C=N/NC(=O)c3cc(O)cc(O)c3)c3ccccc32)c1`: the cell count worked out at 740 cells and the inhibition is -2.5% (inactive).
The matching figures for `Cc1ccc(O)c(/C=N/NC(=O)COc2ccc3c(C)cc(=O)oc3c2)c1`: 786 cells and -1.7% (inactive).
The matching figures for `CC1CCN(c2nc3c(c(=O)[nH]c(=O)n3C)n2CCCc2ccccc2)CC1`: 572 cells and -14.6% (inactive).
Taken in the same sequence, the figures for `Cc1ccccc1OCC(=O)Nc1ccc(S(=O)(=O)N2CCOCC2)cc1` were 768 cells and -7.1% (inactive).
Regarding `CCOC(=O)N1CCN(C(=O)c2ccc3c(=O)n(CCc4ccc(OC)c(OC)c4)c(=O)[nH]c3c2)CC1`, the cell count was determined as 684 cells and the inhibition is 16.5% (inactive).
On to `O=S(=O)(c1ccc(Br)cc1)c1nc(-c2ccccc2)oc1N1CCOCC1`, for which the cell count was 610 cells and the inhibition is -17.8% (inactive).
Regarding `CCN(CCCNC(=O)CSc1cc(=O)n(C)c2cc(Cl)ccc12)Cc1ccccc1`, the cell count was found to be 704 cells and the inhibition was 18.8% (inactive).
The matching figures for `CNC[C@H](CC1CCCCC1)NC[C@H](NCCC1CCCC1)[C@H](C)O`: 688 cells and 1.2% (inactive).
Taken in the same sequence, the figures for `CCCc1cc(=O)oc2cc(OCC(=O)Nc3ccc(CN4CCOCC4)cc3)c(Cl)cc12` were 636 cells and -0.7% (inactive).
With `C/C(=N\NC(=O)COc1ccc(C)cc1[N+](=O)[O-])c1ccc2c(c1)OCCO2`, the cell count was 706 cells and the inhibition is -6.5% (inactive).
The matching figures for `CCC(C)(C)NC(=O)C(c1ccc(OC)cc1)N(C(=O)CCC(=O)Nc1cc(C)on1)c1ccc(OC)cc1OC` (stereo unspecified): 774 cells and 2.5% (inactive).
Taken in the same sequence, the figures for `CS(=O)(=O)N(CC(=O)N1CCOCC1)c1cccc(Cl)c1Cl` were 792 cells and -9.9% (inactive).
Taken in the same sequence, the figures for `Cc1cccn2c(=O)c(/C=C(\C#N)C(N)=O)c(N3CCCCCC3)nc12` were 788 cells and 1.2% (inactive).
With `CCOC(=O)c1cccc(NC(=O)CCc2nnc3ccc(N4CCOCC4)nn23)c1`, the cell count stood at 652 cells and the inhibition is -5.8% (inactive).
The matching figures for `CCOc1ccc(CCNC(=O)CCc2nnc3ccc(N4CCCC4)nn23)cc1OCC`: 752 cells and 69.5% (active).
Take `O=C1CCC(C(=O)N2CCN(c3ccccc3Cl)CC2)CN1CC1CCCCC1` (stereo unspecified): the cell count turned out to be 746 cells and the inhibition was 0% (inactive).
`Cc1ccc(CNC(=O)CCS(=O)(=O)c2ccc3c(c2)CC(C)N3C(=O)C2CC2)o1` (stereo unspecified): the cell count turned out to be 715 cells and the inhibition was -2.5% (inactive).
In the case of `CN(C)c1ccc(Nc2c3c4c(cccc4n(C)c2=O)C(=O)c2ccccc2-3)cc1`, the cell count amounted to 681 cells and the inhibition was 75.9% (active).
Taken in the same sequence, the figures for `C=CCSc1nnc(N2C(=O)C(O)=C(C(=O)c3ccco3)C2c2ccc(F)cc2)s1` (stereo unspecified) were 710 cells and -21.4% (inactive).
In the case of `CCc1ccc(C(CNc2nc(C(F)(F)F)nc3ccccc23)N(C)C)cc1` (stereo unspecified), the cell count amounted to 654 cells and the inhibition was -18.7% (inactive).
Take `CC(C)(COC(=O)Nc1ccccc1)COC(=O)Nc1ccccc1`: the cell count was found to be 842 cells and the inhibition was 2% (inactive).
Taken in the same sequence, the figures for `Cc1ccc(NC(=O)c2cc(-c3ccccc3O)n[nH]2)cc1C` were 660 cells and 31.5% (inactive).
As for `CN(CC1CCCO1)S(=O)(=O)c1ccc(C(=O)Nc2ccc([N+](=O)[O-])cc2)cc1` (stereo unspecified), the cell count stood at 854 cells and the inhibition was 0.6% (inactive).
Taken in the same sequence, the figures for `CC(NC(=O)c1cccc2ccccc12)c1ccc2c(c1)CCCC2` (stereo unspecified) were 688 cells and 57.9% (active).
Taken in the same sequence, the figures for `COc1ccc(C(=O)NC2CC(C)(C)Cc3c2cnn3-c2ccccc2C)o1` (stereo unspecified) were 621 cells and -21% (inactive).
`O=C(NCCCN1CCOCC1)c1cc(-c2ccccc2F)no1`: the cell count was 726 cells and the inhibition was 6.3% (inactive).
The matching figures for `CN(C)c1ccc(/C=N/Nc2cc(N3CCOCC3)nc(N3CCOCC3)n2)cc1`: 716 cells and -2.2% (inactive).
The matching figures for `CCCc1cc(C(=O)N2CCCC(CO)(CCCc3ccccc3)C2)n(C)n1` (stereo unspecified): 631 cells and -27.5% (inactive).
Taken in the same sequence, the figures for `Cc1ccc(Nc2cc(C)nc3c(C)ccc([N+](=O)[O-])c23)cc1` were 674 cells and 57.6% (active).
Regarding `Cc1cc(N2CCCC2)n2nc(C)c(-c3ccccc3)c2n1`, the cell count amounted to 697 cells and the inhibition was 51.4% (active).
The matching figures for `Cc1ccc(C)c(S(=O)(=O)N2CCCOC2CNC(=O)C(=O)NC2CCCCC2)c1` (stereo unspecified): 690 cells and -1.2% (inactive).
Taken in the same sequence, the figures for `CC1CCN(CCCn2c(SCC(=O)NC3CCCC3)nc3ccccc3c2=O)CC1` were 704 cells and -17.3% (inactive).
Taken in the same sequence, the figures for `O=C1/C(=C/c2ccc(F)cc2)SC(=S)N1CCCC(=O)N1CCCCC1CCO` (stereo unspecified) were 789 cells and -7.9% (inactive).
Turning to `COc1ccc(/C=C(\NC(=O)c2ccc(OCC(C)C)cc2)C(=O)OCc2ccco2)cc1`, the cell count worked out at 607 cells and the inhibition is 74.3% (active).
Taken in the same sequence, the figures for `Cc1nn(C(C)C(=O)NCCC2=CCCCC2)c(=O)c2nn(-c3ccccc3)c(C)c12` (stereo unspecified) were 685 cells and -3.8% (inactive).
Taken in the same sequence, the figures for `Cc1c2cnn(CC(=O)NCCCN3CC(C)CC(C)C3)c(=O)c2c(C)n1Cc1ccc(Cl)cc1` (stereo unspecified) were 643 cells and -27.4% (inactive).
Taken in the same sequence, the figures for `Cc1cccc(NC(=O)c2ccc(S(=O)(=O)N(C)CC3CCCO3)cc2)c1C` (stereo unspecified) were 678 cells and -9.6% (inactive).
Turning to `Cc1nc(SCC(=O)Nc2cc(C)on2)c2c3c(sc2n1)CCCC3`, the cell count was 678 cells and the inhibition is 5.3% (inactive).
As for `Cn1nccc1C(=O)NC1CCCc2c1cnn2-c1ccccc1F` (stereo unspecified), the cell count was found to be 545 cells and the inhibition is -55.5% (inactive).
The matching figures for `COc1ccc(-c2csc(-c3cccs3)n2)cc1OC`: 713 cells and 8.5% (inactive).
`CC1CCN(C(=S)NC(=O)c2ccccc2Br)CC1`: the cell count is 661 cells and the inhibition is -5.4% (inactive).
Taken in the same sequence, the figures for `C(=N\N1CCN(c2ccccn2)CC1)/C1=C(N2CCOCC2)C(=C/c2ccccc2)/CC1` were 680 cells and -4.6% (inactive).
As to `Cn1c(=O)[nH]c(=O)c2c1nc(N1CCN(C(c3ccccc3)c3ccccc3)CC1)n2CCO`, the cell count came to 768 cells and the inhibition was 60.3% (active).
The matching figures for `COc1ccccc1CNC(=O)C1CCN(S(=O)(=O)c2ccc3c(c2)CC(C)N3C(=O)C2CC2)CC1` (stereo unspecified): 719 cells and -4.5% (inactive).
Taken in the same sequence, the figures for `O=C(Cn1cnc2cc([N+](=O)[O-])ccc2c1=O)NC(=O)NCc1ccccc1` were 618 cells and -1% (inactive).
Consider `O=[N+]([O-])c1cc(C(F)(F)F)ccc1NN=C1CCCC1`, for which the cell count was found to be 631 cells and the inhibition was 1.6% (inactive).
Taken in the same sequence, the figures for `CCN1C(=O)/C(=C2/Sc3ccccc3N2CCCS(=O)(=O)O)SC1=S` were 691 cells and -5.7% (inactive).
The matching figures for `O=S(=O)(c1ccc(Cl)cc1)c1nc(-c2ccco2)oc1N1CCCCC1`: 633 cells and -18% (inactive).
The matching figures for `Cc1nc2cc(C(F)(F)F)ccc2n1CCNc1nc(-c2cc(Cl)c(N)c(Cl)c2)cs1`: 750 cells and 8.1% (inactive).
Take `O=C(CCCN1C(=O)/C(=C\c2ccco2)SC1=S)Nc1cccc2ccccc12`: the cell count came out at 553 cells and the inhibition is -6.6% (inactive).
For `COc1ccc(C)cc1N(C(=O)Cn1nnc(-c2ccc(C)o2)n1)C(C(=O)NC1CCCC1)c1ccncc1` (stereo unspecified), the cell count was 749 cells and the inhibition is -20.1% (inactive).
The matching figures for `Cc1ccccc1NC(=O)CSc1ccc2nnc(-c3ccccn3)n2n1`: 640 cells and 22.7% (inactive).
The matching figures for `CCOc1ccccc1NC(=S)N1CCN(c2cccc(C)c2C)CC1`: 777 cells and -21% (inactive).
The matching figures for `CC(=O)c1ccc(NC(=O)c2sc3nc4n(c(=O)c3c2C)CCCCC4)cc1`: 749 cells and 9.9% (inactive).
In the case of `COc1ccc(CCNC(=O)CS(=O)(=O)Cc2nc(-c3ccc(C)cc3)oc2C)cc1OC`, the cell count was found to be 750 cells and the inhibition was 11.2% (inactive).
The matching figures for `CSCCC(NS(=O)(=O)c1ccccc1F)C(=O)N1CC=C(c2ccccc2)CC1` (stereo unspecified): 678 cells and -35.6% (inactive).
Taken in the same sequence, the figures for `O=c1[nH]cccc1-c1nc2ccccc2n1Cc1ccc(Cl)cc1` were 844 cells and 10.1% (inactive).
Taken in the same sequence, the figures for `CCCc1ccc(-c2csc(NC(=O)Cc3cccs3)n2)cc1` were 774 cells and 71% (active).
For the compound `CCOc1ccc(NC(=O)CCCCCN2C(=O)[C@@H]3Cc4ccccc4CN3C2=O)cc1`, the cell count amounted to 676 cells and the inhibition was 11.7% (inactive).
Taken in the same sequence, the figures for `Cc1ccc(N2C(=O)C(NC(=O)c3c(F)cccc3F)(C(F)(F)F)C3=C2CC(C)(C)CC3=O)cc1` (stereo unspecified) were 635 cells and 63.8% (active).
Consider `CCCSc1nc2sc3c(c2c(=O)n1-c1ccc(OC)cc1)CCN(C)C3`, for which the cell count worked out at 816 cells and the inhibition was 11.2% (inactive).
The matching figures for `COc1cccc(C(=O)N/N=C(\C)c2cccc(NC(=O)c3ccc(F)cc3)c2)c1OC`: 678 cells and -6.8% (inactive).
The matching figures for `Cc1ccc(NC(=O)CN2CCc3ccccc3C2)cc1`: 793 cells and 7.1% (inactive).
Taken in the same sequence, the figures for `CCOc1ccc(-n2c(SCC(=O)OC)nc3sc4c(c3c2=O)CCN(C)C4)cc1` were 796 cells and 4.9% (inactive).
Consider `COc1cccc(NC(=O)CN(C)C(=O)c2ccccc2CCc2ccccc2)c1`, for which the cell count was 836 cells and the inhibition was -9.7% (inactive).
As to `COc1ccc(N(CC(=O)Nc2cc(OC)cc(OC)c2)S(=O)(=O)c2c(C)n[nH]c2C)cc1`, the cell count came to 704 cells and the inhibition is -4% (inactive).
Taken in the same sequence, the figures for `C=C(C)Cn1c(N2CCCC2)nc2c1c(=O)[nH]c(=O)n2C` were 632 cells and -2.2% (inactive).
